According to ChEMBL document CHEMBL1137736, “Substituted quinolinyl chalcones and quinolinyl pyrimidines as a new class of anti-infective agents” (Eur J Med Chem, 2009):
Values after ≈ are worked out from the molar mass of the structure shown. Active and inactive are the calls of the source. The rule behind the calls is not given here.

Experiments:
[1] = tested on: Mycobacterium tuberculosis; assay: Antitubercular activity against Mycobacterium tuberculosis H37Rv after 4 weeks by serial twofold dilution method; format: functional
Summary of the method: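 Serial twofold dilutions of a 1.0 mg/mL DMSO stock were incorporated into Middlebrook 7H10 agar slants with OADC. H37Rv grown on Lowenstein–Jensen medium was harvested in N-saline with 0.05% Tween-80 and dispersed with glass beads into a single-cell suspension. The working inoculum was 2 107 cfu/mL. MIC was the lowest concentration giving complete growth inhibition.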

[2] = tested on: Plasmodium falciparum; assay: Antimalarial activity as inhibition of schizont maturation against Plasmodium falciparum NF54 after 36 - 40 hrs; format: functional
Summary of the method: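 P. falciparum NF-54 kept in RPMI-1640 with 25 mM HEPES, 1% D-glucose, 0.23% sodium bicarbonate and 10% heat-inactivated human serum. Compounds tested in duplicate at 0.25–[…] in 96-well microassay with parasitized cells, 37 C, candle jar, 36–40 h. Giemsa-stained smears scored for ring maturation to schizonts. MIC is lowest concentration blocking complete schizont maturation.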

[3] = tested on: Vero; assay: Cytotoxicity against african green monkey Vero cells after 24 hrs by MTS assay; format: cell-based; details: chlorocebus sabaeus
Summary of the method: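 VERO cells seeded at 10^4 cells/well in MEM with antibiotics and 10% FBS, incubated 24 h (37 C, 5% CO2). Medium then replaced by 5% FBS, antibiotic-free medium with compound or DMSO for 24 h. MTS added and A490 read after 2 h, with DMSO wells as 100% survival. Toxic means 50% inhibition at 10-fold the MIC.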

[4] = Cytotoxicity against mouse BMDM cells after 5 days by MTS assay; format: cell-based; details: 120 h
Summary of the method: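 Mouse bone-marrow-derived macrophages plated at 10^5 cells/well in DMEM with antibiotics, 10% FBS, 15% (v/v) L-929 conditioned supernatant and non-essential amino acids. After compound exposure, incubated 5 days at 37 C, 5% CO2. MTS added and A490 read after 2 h, with DMSO wells as 100% survival. Toxic means 50% inhibition at 10-fold the MIC.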

| Structure (SMILES) | MIC [1] | MIC [2] | MIC ([1]; 672 h) [µg/mL] | Activity [3] | Activity [4] |
| --- | --- | --- | --- | --- | --- |
| CSc1ccc(-c2cc(-c3ccc(Nc4ccnc5cc(Cl)ccc45)cc3)nc(N)n2)cc1 | inactive | 1 µg/mL (≈ 2.13 µM) |  |  |  |
| NC(=O)c1cnccn1 [PYRAZINAMIDE] |  |  | 50 (≈ 406 µM) | Non-toxic | Non-toxic |
| COc1ccc(-c2cc(-c3ccc(Nc4ccnc5cc(Cl)ccc45)cc3)nc(N)n2)cc1 | inactive | 2 µg/mL (≈ 4.41 µM) |  |  |  |
| Nc1nc(-c2ccc(Nc3ccnc4cc(Cl)ccc34)cc2)cc(-c2ccco2)n1 |  | inactive | 12.5 (≈ 30.2 µM) |  |  |
| COc1cc(-c2cc(-c3ccc(Nc4ccnc5cc(Cl)ccc45)cc3)nc(N)n2)cc(OC)c1OC |  | inactive | 12.5 (≈ 24.3 µM) |  |  |
| O=C(/C=C/c1ccc(Cl)cc1)c1ccc(Nc2ccnc3cc(Cl)ccc23)cc1 |  | inactive | 6.25 (≈ 14.9 µM) |  |  |
| Nc1nc(-c2ccc(Nc3ccnc4cc(Cl)ccc34)cc2)cc(-c2cccnc2)n1 | inactive | 1 µg/mL (≈ 2.35 µM) |  |  |  |
| CC(C)c1ccc(-c2cc(-c3ccc(Nc4ccnc5cc(Cl)ccc45)cc3)nc(N)n2)cc1 |  | 1 µg/mL (≈ 2.15 µM) | 6.25 (≈ 13.4 µM) |  |  |
| COc1cccc(/C=C/C(=O)c2ccc(Nc3ccnc4cc(Cl)ccc34)cc2)c1OC |  | inactive | 3.12 (≈ 7.01 µM) | Non-toxic | Non-toxic |
| COc1ccc(OC)c(/C=C/C(=O)c2ccc(Nc3ccnc4cc(Cl)ccc34)cc2)c1 |  | inactive | 3.12 (≈ 7.01 µM) | Non-toxic | Non-toxic |
| CCN(CC)CCCC(C)Nc1ccnc2cc(Cl)ccc12 (stereo unspecified) [CHLOROQUINE] |  | 0.125 µg/mL (≈ 0.391 µM) |  |  |  |
